A selection: hits, their analogues and other compounds. The true share with any hit is near 0.72%.
STK33 inh: inhibitors of purified STK33 kinase, primary screen, biochemical, ADP-Glo luminescence, homogeneous, cell-free | Serine/threonine-protein kinase 33 (Homo sapiens), Q9BYT3 | MBP phosphorylation | inhibition, % at 10 µM | hit rate 0.073% among 320,000;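 active = inhibition at or above 25%, using the most active replicate where run in duplicate; inactive = inhibition below 25%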
GSK3beta inhib: human GSK3beta kinase inhibitors, primary screen, biochemical, cell-free homogeneous, HTS; GST-GSK3beta kinase, ADP-Glo luminescence, 60 min; stronger effect = lower value; activity score (negative = inhibition), % at 10 µM; hit rate 0.038% among 300,000; AID 2097, 2009;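 active = more than half of replicate wells score below -50%, meaning over 50% inhibition versus plate controls; inconclusive = some replicates but at most half score below -50%; inactive = no replicate scores below -50%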;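 note: 0% = median DMSO wells and -100% = median GW8510 positive control wells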
Target sequence (P49841 whole entry, looked up): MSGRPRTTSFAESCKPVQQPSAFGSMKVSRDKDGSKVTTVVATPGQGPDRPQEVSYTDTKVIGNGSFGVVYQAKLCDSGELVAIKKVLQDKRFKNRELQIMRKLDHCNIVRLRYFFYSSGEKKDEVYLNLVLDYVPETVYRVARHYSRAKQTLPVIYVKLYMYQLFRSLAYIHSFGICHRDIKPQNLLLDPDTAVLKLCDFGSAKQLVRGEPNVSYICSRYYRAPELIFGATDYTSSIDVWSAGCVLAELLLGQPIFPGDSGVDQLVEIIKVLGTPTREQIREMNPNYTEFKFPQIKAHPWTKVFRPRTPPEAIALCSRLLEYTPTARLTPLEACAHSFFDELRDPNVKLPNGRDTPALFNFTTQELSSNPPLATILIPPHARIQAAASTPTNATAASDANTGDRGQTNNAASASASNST
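Assay system: GST-tagged human GSK3beta kinase, cell-free; Input: 1.6 ng GSK3beta; Medium: Tris/MgCl2 kinase buffer; Timing: 60 min enzyme reaction, room temperature; Signal: ADP-Glo luminescence quantifying ADP generated by kinase; Evaluation: score relative to plate controls; Benchmarks: DMSO neutral wells and GW8510 at 20 µM as positive.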
AI-2 QS modul: Vibrio harveyi AI-2 quorum sensing modulators, primary screen, JMH597 strain, luminescence/OD600 ratio; Vibrio harveyi JMH597 AI-2 luminescence/OD600 ratio, 9 h; stronger effect = lower value; strain lacks LuxN and CqsS sensors; 0 = neutral-control median; activity change, % at 7.5 µM; hit rate 0.4% among 300,000; AID 2094, 2009; in the data active = activity change below about -75%, passing the limit was not always enough; inconclusive = no clear call, values can overlap the other calls;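 note: luminescence divided by OD600 gain over 9 h not by final OD600 alone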
Yeast superoxide: reduction of superoxide in aged yeast, primary screen, HTS; S. cerevisiae aged cells, superoxide DHE fluorescence; stronger effect = lower value; superoxide response (% of plate mean), % at 10 µM; hit rate 0.18% among 330,000;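 active = superoxide response under a set limit, about three screen SD below normal, cut at about 65% in these data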;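 note: yeast aged for seven days with compound at 30 °C before DHE staining; 100% = average MFI of all compound-treated wells on the plate with controls excluded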
GSK3 alpha inh: blockers of GSK3A enzyme activity – biochemical, luminescence, cell-free homogeneous, HTS, primary screen | hit rate 0.1% among 320,000 | inhibition, % at 10 µM | GSK-3 alpha kinase, ADP-Glo luminescence, 60 min;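 active = more than half of replicates show inhibition above 20%; inconclusive = some but at most half of replicates above 20% inhibition; inactive = no replicate shows inhibition above 20%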;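 note: GST-tagged GSK-3 alpha with peptide substrate and 25 µM ATP; 0% = DMSO neutral wells and 100% = GW8510 positive control wells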
PolyA inhibitor: polyadenylation inhibitors in yeast reporter cells, primary screen, luminescence, S. cerevisiae. activity score, % at 12 µM. hit rate 0.02% among 300,000. S. cerevisiae SKY197-pL101 polyadenylation reporter, beta-gal luminescence; efflux-impaired pdr1/pdr3 knockout yeast; score 100 = 6 SD above DMSO;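 active = lowest replicate activity score at least 50, where 100 means six control SD above control mean; inconclusive = lowest score under 50 but half or more replicates reach 50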;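 note: yeast exposed to compound for 9 h at 30 °C; higher score means more reporter readthrough which indicates perturbed polyadenylation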
CR mimetic CP: superoxide lowering in aged yeast cells, confirmation, cherry picked compounds | shares compounds with Yeast superoxide | hit rate 1% among 850 | AID 434994, 2010 | superoxide response (% of plate), % at 10 µM | S. cerevisiae aging, superoxide DHE fluorescence; stronger effect = lower value;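 active = superoxide signal below 65% of the plate average of sample wells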;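 note: cells aged with compound for 7 days at 30 degrees C before staining; 100% equals mean DHE fluorescence of all compound wells on the plate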
DHE counter: DHE quenching or ROS scavenging interference in aged yeast, artefact control for yeast caloric restriction mimetic project, S. cerevisiae BY4741, flow cytometry | shares compounds with Yeast superoxide | DHE fluorescence; stronger effect = lower value | fluorescence response, % at 10 µM | 850 tested, under 10 active | AID 435000, 2010;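 active = fluorescence response below 15%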;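 note: percent of the mean fluorescence averaged over all compound wells on the plate; lower means stronger quenching of DHE signal or ROS scavenging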
The depositor's hits bear a star; ? = inconclusive; nt = not tested or not shown.

SMILES | STK33 inh | GSK3beta inhib | AI-2 QS modul | Yeast superoxide | GSK3 alpha inh | PolyA inhibitor | CR mimetic CP | DHE counter
CN(C(=O)CSc1nc(O)cc(=O)n1-c1ccccc1F)c1ccccc1 | 0 | 1 | 9 | 50* | 1 | -15 | 107 | 107
Nc1c(NCc2ccccc2)c(=O)c1=O | -1 | -1 | 17 | 63* | -1 | 6 | 96 | 91
Cc1ccc(NC(=O)c2ccc([N+](=O)[O-])o2)cc1C | 1 | 0 | ? | 97 | -3 | -54 | nt | nt
O=C(NCc1ccccc1Cl)c1ccc2c(c1)OCO2 | 0 | -3 | -3 | 104 | -3 | 6 | nt | nt
Cc1ccc2nsnc2c1NC(=O)c1ccc([N+](=O)[O-])o1 | 1 | -2 | ? | 125 | 0 | -17 | nt | nt
O=C(O)c1ccc(-c2nnn(Cc3cccc(C(F)(F)F)c3)n2)cc1 | -3 | 3 | 44 | 108 | -3 | 15 | nt | nt
COc1nnc(-c2ccc(C)c(S(N)(=O)=O)c2)c2ccccc12 | 0 | -1 | 10 | 100 | -1 | -1 | nt | nt
Cc1nc(Nc2ccc(S(=O)(=O)N3CCCCC3C)cc2)c2nnn(Cc3ccccc3)c2n1 (stereo not given) | -1 | 2 | 2 | 59* | 0 | -2 | 106 | 109
Cc1nc(-c2ccc(NC(=O)Cc3ccccc3)cc2)cs1 | -1 | 2 | 6 | 64* | 1 | 8 | 120 | 123
CCCOc1ccc(N2C(=O)CC(SC(=NCC)NCC)C2=O)cc1 (stereo not given) | -2 | 3 | -2 | 113 | -2 | -6 | nt | nt
CC(=O)Nc1nc(-c2ccc(Cl)cc2)ns1 | 0 | -7 | 27 | 90 | -1 | -1 | nt | nt
COCCCN1C(=O)N(c2ccccc2)C(=O)C1CC(=O)Nc1ccc(F)cc1 (stereo not given) | -1 | -1 | 20 | 62* | 0 | 11 | 95 | 90
CCN(CC)S(=O)(=O)c1cccc(NC(=O)COc2ncnc3sccc23)c1 | -1 | 3 | -17 | 95 | -2 | 7 | nt | nt
O=c1cccccc1NCc1ccccc1 | 1 | 0 | 4 | 102 | 2 | -11 | nt | nt
Cn1c(=O)c2c(nc(CN3CCOCC3)n2CCN2CCOCC2)n(C)c1=O | -1 | 3 | 4 | 60* | 1 | 0 | 94 | 92
CCn1c2ccccc2c2cc(NC(=O)C(C)C)ccc21 | -1 | 0 | 26 | 90 | -5 | 8 | 107 | 104
COc1cc(NC(=O)NCC2CCN(Cc3ccccc3Cl)CC2)cc(OC)c1OC | 0 | -1 | 16 | 41* | 3 | -3 | 101 | 93
CCS(=O)(=O)N1CCc2nc(-c3ccccc3)sc2C1 | 10 | 1 | 18 | 46* | 7 | 14 | 99 | 93
CCOc1ccccc1C(=O)N1c2ccccc2Sc2ccccc21 | -1 | 0 | 5 | 57* | -1 | -11 | 86 | 94
CN1C(=O)CCC(CCC(=O)O)(c2ccccc2O)C1=O (stereo not given) | 1 | 0 | 1 | 63* | -1 | -9 | 103 | 106
CS(=O)(=O)Nc1ccccc1C(=O)N1CCN(c2ccccc2)CC1 | 0 | 2 | 17 | 84 | nt | 5 | 111 | 110
Cc1nn(CC(=O)Nc2ccccc2C(F)(F)F)c(=O)c2cccn12 | 1 | 1 | 23 | 104 | 0 | 6 | nt | nt
COc1nnc(-c2ccc(C)c(S(=O)(=O)NCC3CCCO3)c2)c2ccccc12 (stereo not given) | -3 | 4 | -1 | 109 | 0 | 11 | nt | nt
COc1ccc(-c2c(C(=O)O)nc3ccccc3c2C(=O)O)cc1 | -1 | 2 | 27 | 62* | -1 | -6 | 110 | 99
COc1ccc(OCc2nnc(SCC(=O)c3ccccc3)o2)cc1 | 0 | 2 | 24 | 85 | 1 | nt | nt | nt
SMILES | STK33 inh | GSK3beta inhib | AI-2 QS modul | Yeast superoxide | GSK3 alpha inh | PolyA inhibitor | CR mimetic CP | DHE counter
COc1cc(C)c(Br)cc1S(=O)(=O)N1CCCC1 | -3 | 0 | 2 | 102 | 1 | -4 | 100 | 95
O=C(Nc1nc(COc2ccccc2)cs1)c1ccccc1F | -1 | 2 | 13 | 101 | -3 | 0 | nt | nt
COC(=O)C1C(=O)C=C(Nc2ccc(F)cc2)CC1c1ccc(OC)cc1 (stereo not given) | 0 | -1 | -4 | 65* | 9 | -9 | 113 | 105
CC1CCCCN1S(=O)(=O)c1ccc(C(=O)Nc2nnc(C3=COCCO3)o2)cc1 (stereo not given) | -1 | 0 | 48 | 126 | 3 | -15 | 94 | 101
CN(CC(O)Cn1c2ccccc2c2ccccc21)S(C)(=O)=O (stereo not given) | 0 | 1 | 1 | 101 | -1 | -6 | 101 | 97
Cn1c(=O)c2[nH]c(-c3cccnc3)nc2n(C)c1=O | 0 | -2 | 37 | 58* | 1 | 2 | 91 | 92
C/C(=N\NC(=O)c1nnn(-c2nonc2N)c1-c1ccccc1)c1ccco1 | -1 | 0 | -6 | 133 | nt | nt | nt | nt
O=C(NC1CCCCC1)C(c1ccncc1)N(C(=O)c1csnn1)c1ccccc1F (stereo not given) | 0 | -1 | 9 | 65* | 0 | -6 | 92 | 99
CCCNS(=O)(=O)c1ccc(NC(=O)c2cccnc2)cc1 | 1 | 1 | 31 | 58* | -1 | 7 | 115 | 107
O=C(CNCC(=O)Nc1ccc(F)c(F)c1F)Nc1ccc(F)c(F)c1F | 0 | 8 | 32 | 65* | -1 | 3 | 96 | 92
CN(C)CCNC(=O)C(=O)C1C(=O)Nc2ccccc21 (stereo not given) | 0 | 1 | 28 | 98 | -8 | -13 | nt | nt
CCOC(=O)C(CC)n1cnc2c(nnn2-c2cccc(OC)c2)c1=O (stereo not given) | -2 | 0 | -3 | 65* | -4 | 20 | 107 | 95
COc1cccc(/C=N/Nc2nccnc2Cl)c1O | nt | -1 | ? | nt | nt | -11 | nt | nt
Cc1ccc(-c2csc(NC(=O)c3ccc(F)cc3)c2C(=O)O)cc1 | -1 | 3 | -2 | 65* | -2 | -4 | 87 | 105
